Measurements: ChEMBL document CHEMBL3872230, “Inhibition of the enzymes in the leukotriene and prostaglandin pathways in inflammation by 3-aryl isocoumarins” (Eur J Med Chem, 2016)
Blank lines part the entries; values can stand above or below the molecule they belong to. The source made the active and inactive calls. No cut-off for these calls is given here.

What was measured:
[1] = biological target: T1, Prostaglandin E synthase (Homo sapiens) (UniProt O14684); assay: Inhibition of mPGES1 in human HeLa cells assessed as reduction in TNF-alpha induced PGE2 production at 50 uM preincubated for 2 hrs followed by TNF-alpha addition for 24 hrs by ELISA; format: cell-based
T1 sequence (whole entry): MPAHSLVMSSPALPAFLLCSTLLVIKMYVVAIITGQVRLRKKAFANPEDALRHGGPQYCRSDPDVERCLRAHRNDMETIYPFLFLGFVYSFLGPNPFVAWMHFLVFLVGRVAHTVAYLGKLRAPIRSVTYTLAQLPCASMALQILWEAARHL
How it was run: (§1)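 Read-out was PGE2 released into the HeLa culture supernatant, measured with an ELISA kit.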

[2] = Cytotoxicity against human HeLa cells assessed as cell proliferation at 50 uM after 24 hrs by MTT assay; format: toxicity, cell-based; conditions: read-out: Activity
[3] = biological target: T2, Polyunsaturated fatty acid 5-lipoxygenase (Homo sapiens) (UniProt P09917); assay: Inhibition of human recombinant 5-LOX expressed in Escherichia coli BL21 assessed as decrease in 5-HPETE production at 50 uM preincubated with enzyme followed by arachidonic acid substrate addition by UV-vis spectrophotometry
T2 sequence (whole entry): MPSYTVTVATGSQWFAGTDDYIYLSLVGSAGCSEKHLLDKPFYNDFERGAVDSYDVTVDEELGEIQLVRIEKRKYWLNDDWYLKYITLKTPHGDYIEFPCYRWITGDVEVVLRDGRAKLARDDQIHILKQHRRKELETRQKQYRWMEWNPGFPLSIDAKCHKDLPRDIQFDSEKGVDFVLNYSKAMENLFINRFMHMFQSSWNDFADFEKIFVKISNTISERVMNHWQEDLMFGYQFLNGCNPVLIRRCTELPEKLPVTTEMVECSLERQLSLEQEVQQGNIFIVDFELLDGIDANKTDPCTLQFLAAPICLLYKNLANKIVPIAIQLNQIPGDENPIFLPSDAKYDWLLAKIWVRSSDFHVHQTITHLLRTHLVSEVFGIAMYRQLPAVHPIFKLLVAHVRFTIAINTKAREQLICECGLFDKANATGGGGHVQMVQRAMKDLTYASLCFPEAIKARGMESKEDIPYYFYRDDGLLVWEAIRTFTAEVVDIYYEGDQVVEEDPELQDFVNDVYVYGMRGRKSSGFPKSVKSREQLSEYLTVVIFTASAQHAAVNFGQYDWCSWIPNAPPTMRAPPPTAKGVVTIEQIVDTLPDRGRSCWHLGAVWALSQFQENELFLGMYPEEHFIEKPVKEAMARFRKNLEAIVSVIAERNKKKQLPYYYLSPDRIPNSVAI

[4] = Antioxidant activity assessed as DPPH radical scavenging activity at 50 uM after 30 mins; format: functional
Prostaglandin E synthase [5] = biological target: T3, Prostaglandin E synthase (Homo sapiens, UniProt O14684); assay: Inhibition of mPGES1 in human HeLa cells assessed as reduction in TNF-alpha induced PGE2 production preincubated for 2 hrs followed by TNF-alpha addition for 24 hrs by ELISA; format: cell-based; how it was run: as §1
T3 sequence (O14684 whole entry): T1 sequence (whole entry)

[6] = biological target: T4, Polyunsaturated fatty acid 5-lipoxygenase (Homo sapiens, UniProt P09917); assay: Inhibition of human recombinant 5-LOX expressed in Escherichia coli BL21 assessed as decrease in 5-HPETE production preincubated with enzyme followed by arachidonic acid substrate addition by UV-vis spectrophotometry
T4 sequence (P09917 whole entry): T2 sequence (whole entry)

[7] = biological target: T5, Prostaglandin E synthase/G/H synthase 2 (Homo sapiens) (UniProt P35354+O14684); assay: Inhibition of COX-2/mPGES1 in human HeLa cells assessed as reduction in TNF-alpha induced PGE2 production at 50 uM preincubated for 15 mins followed by arachidonic acid addition for 15 mins by ELISA; format: cell-based
T5 sequence (P35354 whole entry, looked up, one chain of several): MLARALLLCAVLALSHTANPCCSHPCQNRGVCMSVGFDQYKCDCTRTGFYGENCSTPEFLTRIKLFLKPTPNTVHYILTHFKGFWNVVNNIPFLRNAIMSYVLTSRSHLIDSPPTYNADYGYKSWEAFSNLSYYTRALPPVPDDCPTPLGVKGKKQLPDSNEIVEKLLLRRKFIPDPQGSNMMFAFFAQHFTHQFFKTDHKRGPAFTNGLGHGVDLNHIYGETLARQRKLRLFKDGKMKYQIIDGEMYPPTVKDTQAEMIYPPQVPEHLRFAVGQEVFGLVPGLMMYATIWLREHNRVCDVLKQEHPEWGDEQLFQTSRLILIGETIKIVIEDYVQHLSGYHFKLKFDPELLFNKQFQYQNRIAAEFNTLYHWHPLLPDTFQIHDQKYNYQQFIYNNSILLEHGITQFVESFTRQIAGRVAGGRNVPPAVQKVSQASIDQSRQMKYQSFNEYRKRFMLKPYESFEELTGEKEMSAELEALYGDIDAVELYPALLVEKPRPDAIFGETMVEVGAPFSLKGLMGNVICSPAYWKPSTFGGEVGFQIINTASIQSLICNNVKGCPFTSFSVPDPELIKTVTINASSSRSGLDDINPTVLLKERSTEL
How it was run: (§2)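 HeLa cells primed with TNF at 50 ng/ml to induce mPGES1, then exposed to compound for 15 min, then challenged with exogenous arachidonic acid for a further 15 min. PGE2 released into the culture supernatant was quantified by ELISA.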

HeLa [8] = assay: Increase in NFkappaB mRNA expression in human HeLa cells at 50 uM by RT-PCR method relative to control; format: functional
How it was run: (§3)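 Real-time PCR on treated HeLa cells. mRNA levels were normalized to untreated cells and to β-actin, and significance was assessed by 2-way ANOVA.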

HeLa [9] = assay: Increase in IL-6 mRNA expression in human HeLa cells at 50 uM by RT-PCR method relative to control; format: functional; how it was run: as §3
HeLa [10] = assay: Inhibition of mPGES1 mRNA expression in human HeLa cells at 50 uM by RT-PCR method; format: functional, cell-based; how it was run: as §3
[11] = biological target: T5, Prostaglandin E synthase/G/H synthase 2 (Homo sapiens); assay: Inhibition of COX-2/mPGES1 in human HeLa cells assessed as reduction in TNF-alpha induced PGE2 production at 50 uM after 15 mins followed by ELISA; format: cell-based
How it was run: (§4)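 TNF-treated HeLa cells were exposed to compound for 15 min without added arachidonic acid. PGE2 released into the culture supernatant was measured by ELISA.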

HeLa [12] = assay: Increase in IFN-gamma mRNA expression in human HeLa cells at 50 uM by RT-PCR method relative to control; format: functional; how it was run: as §3
HeLa [13] = assay: Increase in TGF-beta3 mRNA expression in human HeLa cells at 50 uM by RT-PCR method relative to control; format: functional; how it was run: as §3
HeLa [14] = assay: Inhibition of COX-2 mRNA expression in human HeLa cells at 50 uM by RT-PCR method; format: functional, cell-based; how it was run: as §3
HeLa [15] = assay: Inhibition of COX-2 mRNA expression in human HeLa cells at 5 uM by RT-PCR method; format: functional, cell-based; how it was run: as §3
[16] = biological target: T1, Prostaglandin E synthase (Homo sapiens); assay: Inhibition of mPGES1 in human HeLa cells assessed as reduction in TNF-alpha induced PGE2 production at 5 uM preincubated for 2 hrs followed by TNF-alpha addition for 24 hrs by ELISA; format: cell-based; how it was run: as §1
[17] = biological target: Prostaglandin G/H synthase 1 (Homo sapiens, UniProt P23219); assay: Inhibition of COX-1 (unknown origin)
Chain of Prostaglandin G/H synthase 1 (P23219 whole entry): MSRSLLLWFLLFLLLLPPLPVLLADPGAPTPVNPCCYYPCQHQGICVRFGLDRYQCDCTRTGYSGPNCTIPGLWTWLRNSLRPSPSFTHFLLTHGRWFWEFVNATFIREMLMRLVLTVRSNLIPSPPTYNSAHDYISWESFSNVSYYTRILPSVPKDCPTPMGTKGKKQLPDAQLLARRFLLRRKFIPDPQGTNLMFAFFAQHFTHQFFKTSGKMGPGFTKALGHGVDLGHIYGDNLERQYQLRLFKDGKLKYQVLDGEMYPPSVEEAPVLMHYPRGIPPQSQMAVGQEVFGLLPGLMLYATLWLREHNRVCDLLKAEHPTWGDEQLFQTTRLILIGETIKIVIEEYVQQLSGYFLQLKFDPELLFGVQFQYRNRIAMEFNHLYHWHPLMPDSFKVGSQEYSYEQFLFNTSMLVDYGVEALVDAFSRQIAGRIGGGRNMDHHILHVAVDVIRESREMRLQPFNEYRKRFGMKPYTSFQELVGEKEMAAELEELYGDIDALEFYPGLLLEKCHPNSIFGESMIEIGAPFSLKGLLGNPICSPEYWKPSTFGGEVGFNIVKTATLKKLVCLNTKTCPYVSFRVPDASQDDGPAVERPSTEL

Prostaglandin E synthase [18] = biological target: T3, Prostaglandin E synthase; assay: Inhibition of mPGES1 in human A549 cells assessed as reduction in PGE2 production; format: cell-based
[19] = biological target: T5, Prostaglandin E synthase/G/H synthase 2 (Homo sapiens); assay: Inhibition of COX-2/mPGES1 in human HeLa cells assessed as reduction in TNF-alpha induced PGE2 production at 5 uM after 15 mins followed by ELISA; format: cell-based; how it was run: as §4
[20] = biological target: T5, Prostaglandin E synthase/G/H synthase 2 (Homo sapiens); assay: Inhibition of COX-2/mPGES1 in human HeLa cells assessed as reduction in TNF-alpha induced PGE2 production at 5 uM preincubated for 15 mins followed by arachidonic acid addition for 15 mins by ELISA; format: cell-based; how it was run: as §2
HeLa [21] = assay: Inhibition of mPGES1 mRNA expression in human HeLa cells at 5 uM by RT-PCR method; format: functional, cell-based; how it was run: as §3
[22] = biological target: T2, Polyunsaturated fatty acid 5-lipoxygenase (Homo sapiens); conditions: 10 uM
[23] = substrate: O=c1oc(-c2ccc(O)c(O)c2)cc2ccccc12; conditions: Homo sapiens; 50 uM
[24] = substrate: O=c1oc(-c2ccc(O)c(O)c2)cc2ccccc12; conditions: Homo sapiens; 10 uM
[25] = substrate: O=c1oc(-c2ccc(O)c(O)c2)cc2ccccc12; conditions: Homo sapiens; 10 uM; remark: listed apart in the source
[26] = substrate: COc1cc(-c2cc3cccc(O)c3c(=O)o2)cc(OC)c1OC; conditions: Homo sapiens; 30 uM
[27] = substrate: O=c1oc(-c2ccc(O)c(O)c2)cc2ccccc12; conditions: Homo sapiens; 50 uM; remark: listed apart in the source
[28] = substrate: COc1cc(-c2cc3cccc(O)c3c(=O)o2)cc(OC)c1OC; conditions: Homo sapiens; 10 uM
[29] = substrate: COc1cc(-c2cc3cccc(O)c3c(=O)o2)cc(OC)c1OC; conditions: Homo sapiens; 30 uM; remark: listed apart in the source
[30] = substrate: COc1cc(-c2cc3cccc(O)c3c(=O)o2)cc(OC)c1OC; conditions: Homo sapiens; 10 uM; remark: listed apart in the source

inhibition [1]: 54% | inhibition [3]: 49.2%
Molecule: COc1cc(O)c2c(=O)oc(-c3ccccc3)cc2c1
viability at 24 h, 50 µM [2]: 78.1% | Activity [4]: 16.6%

inhibition [1]: 74% | inhibition [7]: 17% | inhibition [11]: 75% | inhibition [3]: 40.9%
Molecule: O=c1oc(-c2ccc(O)c(O)c2)cc2cccc(O)c12 [THUNBERGINOL A]
fold change (FC) (HeLa [8]): 1 | fold change (FC) (HeLa [9]): 1 | inhibition (HeLa [10]): Active | fold change (FC) (HeLa [12]): 9.6 | viability at 24 h, 50 µM [2]: 68.7% | fold change (FC) (HeLa [13]): 1 | inhibition (HeLa [14]): Active | Activity [4]: 49%

inhibition [1]: 75% | inhibition [3]: 35.6%
Molecule: COc1cc(-c2cc3cccc(O)c3c(=O)o2)ccc1O
viability at 24 h, 50 µM [2]: 79.8% | Activity [4]: 36.2%

inhibition [1]: 60% | inhibition [3]: 55.3%
Molecule: O=c1oc(-c2ccccc2)cc2cccc(O)c12
viability at 24 h, 50 µM [2]: 75.6% | Activity [4]: 13.4%

inhibition [1]: 44% | IC50 (Prostaglandin E synthase [5]): 11.3 µM | inhibition [3]: 59.1%
Molecule: COc1ccc(-c2cc3cccc(O)c3c(=O)o2)cc1O
viability at 24 h, 50 µM [2]: 77.4% | Activity [4]: 17.8%

inhibition [1]: 73% | IC50 [6]: 22.8 µM | inhibition [3]: 78.8%
Molecule: COc1cc(-c2cc3ccccc3c(=O)o2)ccc1O
viability at 24 h, 50 µM [2]: 65% | Activity [4]: 47.8%

inhibition [1]: 74% | IC50 (Prostaglandin E synthase [5]): 7.1 µM | inhibition [3]: 36.4%
Molecule: O=c1oc(-c2ccc(O)cc2)cc2cccc(O)c12
viability at 24 h, 50 µM [2]: 70.6% | Activity [4]: 12.6%

inhibition [1]: 18% | IC50 (Prostaglandin E synthase [5]): 9.7 µM | inhibition [3]: 65.9%
Molecule: COc1ccc(-c2cc3ccccc3c(=O)o2)cc1O
viability at 24 h, 50 µM [2]: 70.5% | Activity [4]: 20%

inhibition [1]: 78% | inhibition [7]: 44% | inhibition [11]: 76% | IC50 [6]: 4.6 µM | inhibition [3]: 84.1%
Molecule: O=c1oc(-c2ccc(O)c(O)c2)cc2ccccc12
fold change (FC) (HeLa [8]): 1 | fold change (FC) (HeLa [9]): 1 | inhibition (HeLa [10]): Active | fold change (FC) (HeLa [12]): 5.6 | viability at 24 h, 50 µM [2]: 78.7% | fold change (FC) (HeLa [13]): 1 | inhibition (HeLa [14]): Active | Activity [4]: 53 to 53.2%

inhibition [1]: 68% | inhibition [22]: Active | IC50 [6]: 12.4 µM | inhibition [3]: 80 to 80.3%
Molecule: COc1cc(-c2cc3cccc(O)c3c(=O)o2)cc(OC)c1OC
viability at 24 h, 50 µM [2]: 80.2% | Activity [4]: 12 to 12.4%

Further lines, the molecule ahead of its results:

Molecule: COc1cc(-c2cc3ccccc3c(=O)o2)cc(OC)c1OC
inhibition [1]: 73% | IC50 (Prostaglandin E synthase [5]): 9.3 µM | viability at 24 h, 50 µM [2]: 75.7% | IC50 [6]: 20.9 µM | inhibition [3]: 72% | Activity [4]: 15.8%

Molecule: CC(c1cc2ccccc2s1)N(O)C(N)=O (centres undefined) [ZILEUTON]
inhibition [1]: 50% | viability at 24 h, 50 µM [2]: 78% | Activity [4]: 33.6%

Molecule: O=C1O[C@H]([C@@H](O)CO)C(O)=C1O
Activity [4]: 82.2%

Molecule: CC1(C)Cc2c(-c3ccccc3)c(-c3ccc(Cl)cc3)c(CC(=O)O)n2C1 [LICOFELONE]
inhibition (HeLa [15]): Active | inhibition [16]: 48% | IC50 [17]: 0.8 µM | EC50 (Prostaglandin E synthase [18]): 0.1 µM | viability at 24 h, 50 µM [2]: 85% | inhibition [19]: 81% | IC50 [6]: 0.5 µM | inhibition [20]: 54.7% | inhibition [3]: 71% | inhibition (HeLa [21]): Active

Molecule: COc1cc(O)c2c(=O)oc(-c3cc(OC)c(OC)c(OC)c3)cc2c1
inhibition [1]: 14% | viability at 24 h, 50 µM [2]: 60.5% | inhibition [3]: 36.2% | Activity [4]: 15.4%

Molecule: O=c1oc(-c2ccccc2)cc2ccccc12
inhibition [1]: 75% | IC50 (Prostaglandin E synthase [5]): 9.5 µM | viability at 24 h, 50 µM [2]: 76.7% | inhibition [3]: 50% | Activity [4]: 14%

Molecule: O=c1oc(-c2ccc(O)cc2)cc2ccccc12
inhibition [1]: 65% | viability at 24 h, 50 µM [2]: 81.4% | inhibition [3]: 34.1% | Activity [4]: 17%

B1: Polyunsaturated fatty acid 5-lipoxygenase (Homo sapiens), P09917 (protein)
chain: T2 sequence (whole entry)
Vmax [23]: 0.64 nmol/min | Vmax [24]: 0.93 nmol/min | Km [25]: 1.38 µM | Vmax [26]: 0.93 nmol/min | Km [27]: 1.17 µM | Km [28]: 1.2 µM | Km [29]: 1.45 µM | Vmax [30]: 0.83 nmol/min
